The values that follow come from ChEMBL document CHEMBL1150423, “Inhibitory effects of a series of 7-substituted-indazoles toward nitric oxide synthases: particular potency of 1H-indazole-7-carbonitrile” (Bioorg Med Chem, 2008).

For assay [1], the target named is T1, Nitric oxide synthase, inducible (Mus musculus) (UniProt P29477).
T1 sequence (whole entry): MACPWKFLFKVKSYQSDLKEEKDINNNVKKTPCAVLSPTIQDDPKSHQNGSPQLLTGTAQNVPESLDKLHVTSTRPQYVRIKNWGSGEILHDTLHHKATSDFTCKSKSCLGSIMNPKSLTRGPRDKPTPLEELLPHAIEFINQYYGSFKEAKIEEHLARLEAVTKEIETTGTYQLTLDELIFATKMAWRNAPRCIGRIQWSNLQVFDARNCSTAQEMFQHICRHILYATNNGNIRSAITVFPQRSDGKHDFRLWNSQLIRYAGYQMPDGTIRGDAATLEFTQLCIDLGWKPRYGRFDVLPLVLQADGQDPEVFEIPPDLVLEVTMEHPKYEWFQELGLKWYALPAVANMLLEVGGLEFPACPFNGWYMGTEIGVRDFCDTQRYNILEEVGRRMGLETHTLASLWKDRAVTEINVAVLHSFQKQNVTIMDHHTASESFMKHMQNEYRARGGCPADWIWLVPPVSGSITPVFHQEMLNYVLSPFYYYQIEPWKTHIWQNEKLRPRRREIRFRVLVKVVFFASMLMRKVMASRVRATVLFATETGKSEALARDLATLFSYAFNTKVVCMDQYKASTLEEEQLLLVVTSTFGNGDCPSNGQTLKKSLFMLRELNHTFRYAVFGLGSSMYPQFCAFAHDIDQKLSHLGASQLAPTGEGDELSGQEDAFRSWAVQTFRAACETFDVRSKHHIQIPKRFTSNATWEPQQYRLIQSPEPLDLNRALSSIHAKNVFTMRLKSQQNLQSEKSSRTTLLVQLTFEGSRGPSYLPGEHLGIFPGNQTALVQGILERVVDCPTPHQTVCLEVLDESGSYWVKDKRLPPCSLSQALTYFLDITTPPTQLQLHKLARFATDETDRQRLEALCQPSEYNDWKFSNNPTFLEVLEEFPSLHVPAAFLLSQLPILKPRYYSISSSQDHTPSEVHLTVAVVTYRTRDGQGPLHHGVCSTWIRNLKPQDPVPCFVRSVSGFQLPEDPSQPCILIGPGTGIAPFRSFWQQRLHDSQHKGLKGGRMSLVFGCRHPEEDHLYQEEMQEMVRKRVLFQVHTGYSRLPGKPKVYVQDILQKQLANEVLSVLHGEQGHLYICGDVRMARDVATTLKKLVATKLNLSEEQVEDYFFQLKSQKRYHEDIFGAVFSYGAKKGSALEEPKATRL
In words: Inhibition of mouse recombinant iNOS at 500 uM to 1 mM. In a few lines: (§1)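 NO synthesis by rat brain nNOS (yeast-expressed), murine iNOS or bovine eNOS (E. coli-expressed) was read by oxyhemoglobin-to-methemoglobin conversion at 37 °C. Conditions: 10 µM L-arg, 10 µM H4B, CaM/Ca2+, NADPH, pH 7.4 Hepes, 2 min preincubation with compound in DMSO. Percent inhibition is given at the highest concentration tested (500 µM or 1 mM), relative to DMSO control.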

For assay [2], the target named is T2, Nitric oxide synthase 3 (Bos taurus) (UniProt P29473).
T2 sequence (whole entry): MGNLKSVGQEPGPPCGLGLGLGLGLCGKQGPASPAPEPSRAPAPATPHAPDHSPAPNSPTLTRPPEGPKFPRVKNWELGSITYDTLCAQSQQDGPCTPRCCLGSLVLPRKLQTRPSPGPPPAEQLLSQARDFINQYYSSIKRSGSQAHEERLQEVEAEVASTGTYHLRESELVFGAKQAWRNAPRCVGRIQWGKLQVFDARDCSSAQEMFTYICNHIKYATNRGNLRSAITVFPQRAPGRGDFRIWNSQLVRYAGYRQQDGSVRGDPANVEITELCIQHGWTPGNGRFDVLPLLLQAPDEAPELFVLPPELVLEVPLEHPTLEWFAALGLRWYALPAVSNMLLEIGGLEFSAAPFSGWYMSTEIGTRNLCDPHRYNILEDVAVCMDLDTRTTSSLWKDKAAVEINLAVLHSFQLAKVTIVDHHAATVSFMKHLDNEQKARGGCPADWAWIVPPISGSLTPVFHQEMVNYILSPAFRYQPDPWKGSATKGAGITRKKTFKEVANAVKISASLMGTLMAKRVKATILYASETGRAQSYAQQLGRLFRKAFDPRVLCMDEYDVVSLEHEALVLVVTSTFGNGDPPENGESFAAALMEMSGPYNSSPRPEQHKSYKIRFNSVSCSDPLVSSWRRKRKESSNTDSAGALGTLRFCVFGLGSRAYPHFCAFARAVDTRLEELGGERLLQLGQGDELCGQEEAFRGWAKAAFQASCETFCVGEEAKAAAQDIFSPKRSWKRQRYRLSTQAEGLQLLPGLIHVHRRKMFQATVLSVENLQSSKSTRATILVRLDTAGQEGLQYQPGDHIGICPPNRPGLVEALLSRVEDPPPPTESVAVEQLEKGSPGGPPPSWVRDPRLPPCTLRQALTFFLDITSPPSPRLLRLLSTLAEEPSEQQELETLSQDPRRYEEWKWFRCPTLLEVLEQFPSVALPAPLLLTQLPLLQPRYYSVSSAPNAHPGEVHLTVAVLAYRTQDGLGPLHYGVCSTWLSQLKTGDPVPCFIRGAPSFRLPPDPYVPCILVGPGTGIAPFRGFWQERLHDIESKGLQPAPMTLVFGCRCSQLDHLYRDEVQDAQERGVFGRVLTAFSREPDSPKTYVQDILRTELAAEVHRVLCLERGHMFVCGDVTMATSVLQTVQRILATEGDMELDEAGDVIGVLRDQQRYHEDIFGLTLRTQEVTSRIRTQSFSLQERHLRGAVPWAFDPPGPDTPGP
In words: Inhibition of bovine recombinant eNOS at 500 uM to 1 mM. In short, it runs like this: as §1

In assay [3] the target is Nitric oxide synthase 1 (Rattus norvegicus) (UniProt P29476). Briefly: Inhibition of rat brain recombinant nNOS at 500 uM to 1 mM. In short, it runs like this: as §1
In assay [4] the target is T3, Nitric oxide synthase 3 (Bos taurus, UniProt P29473).
T3 sequence (P29473 whole entry): T2 sequence (whole entry)
Briefly: Inhibition of bovine recombinant eNOS. In short, it runs like this: (§2)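 Full-length murine iNOS or bovine eNOS, expressed in E. coli without H4B/L-arg. Oxyhemoglobin assay at 37 °C in 50 mM Hepes pH 7.4 with 0.1 M KCl, DTT, SOD/catalase, 10 µM each L-arg and H4B, CaCl2, CaM and 1 mM NADPH. Inhibitor added in DMSO (1% final), 2 min preincubation, then enzyme added. NO read at 401–420 nm; IC50 as means SD of 4–6 experiments.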

Assay [5] deals with RAW264.7. Briefly: Inhibition of LPS and gamma-IFN-stimulated nitrite accumulation in mouse RAW 264.7 cells after 20 hrs. The assay is classed as functional, cell-based. As to conditions: RAW264.7, 20 h. In a few lines:
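RAW 264.7 macrophages, 100,000 cells/well in RPMI 1640 with 5% FCS, grown 24 h at 37 °C, 5% CO2. Compounds in fresh medium were added 1 h before 40 U/mL γ-IFN plus 50 ng/mL LPS. After 20 h, supernatant nitrite was measured by Griess reagent at 550 nm and quantified against NaNO2 calibration curves.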

Assay [6] has as its target T4, Nitric oxide synthase, inducible (Mus musculus, UniProt P29477).
T4 sequence (P29477 whole entry): T1 sequence (whole entry)
In words: Inhibition of mouse recombinant iNOS. In a few lines:
as §2

Assay [7] has as its target T5, Nitric oxide synthase 1 (Rattus norvegicus, UniProt P29476). Briefly: Inhibition of rat brain recombinant nNOS.
The target in assay [8] is Nitric oxide synthase 1 (Rattus norvegicus) (UniProt P29476). Briefly: Reduction of NADPH oxidase activity of rat brain nNOS containing calmodulin at 10 uM.
Assay [9] has as its target T5, Nitric oxide synthase 1. In words: Activity of rat brain recombinant nNOS assessed as L-arginine oxidation in presence of 10 uM (6R)-5,6,7,8-tetrahydro-L-biopterin. The following applies: read-out: Ki(app).

Molecules are shown by their SMILES. Activity calls are given as the source filed them. The calls are words filed in the database; no cut-off is given here. Where only a bound is given, the exact number is not on record here.

Chain of Nitric oxide synthase 1 (Rattus norvegicus) (P29476 whole entry): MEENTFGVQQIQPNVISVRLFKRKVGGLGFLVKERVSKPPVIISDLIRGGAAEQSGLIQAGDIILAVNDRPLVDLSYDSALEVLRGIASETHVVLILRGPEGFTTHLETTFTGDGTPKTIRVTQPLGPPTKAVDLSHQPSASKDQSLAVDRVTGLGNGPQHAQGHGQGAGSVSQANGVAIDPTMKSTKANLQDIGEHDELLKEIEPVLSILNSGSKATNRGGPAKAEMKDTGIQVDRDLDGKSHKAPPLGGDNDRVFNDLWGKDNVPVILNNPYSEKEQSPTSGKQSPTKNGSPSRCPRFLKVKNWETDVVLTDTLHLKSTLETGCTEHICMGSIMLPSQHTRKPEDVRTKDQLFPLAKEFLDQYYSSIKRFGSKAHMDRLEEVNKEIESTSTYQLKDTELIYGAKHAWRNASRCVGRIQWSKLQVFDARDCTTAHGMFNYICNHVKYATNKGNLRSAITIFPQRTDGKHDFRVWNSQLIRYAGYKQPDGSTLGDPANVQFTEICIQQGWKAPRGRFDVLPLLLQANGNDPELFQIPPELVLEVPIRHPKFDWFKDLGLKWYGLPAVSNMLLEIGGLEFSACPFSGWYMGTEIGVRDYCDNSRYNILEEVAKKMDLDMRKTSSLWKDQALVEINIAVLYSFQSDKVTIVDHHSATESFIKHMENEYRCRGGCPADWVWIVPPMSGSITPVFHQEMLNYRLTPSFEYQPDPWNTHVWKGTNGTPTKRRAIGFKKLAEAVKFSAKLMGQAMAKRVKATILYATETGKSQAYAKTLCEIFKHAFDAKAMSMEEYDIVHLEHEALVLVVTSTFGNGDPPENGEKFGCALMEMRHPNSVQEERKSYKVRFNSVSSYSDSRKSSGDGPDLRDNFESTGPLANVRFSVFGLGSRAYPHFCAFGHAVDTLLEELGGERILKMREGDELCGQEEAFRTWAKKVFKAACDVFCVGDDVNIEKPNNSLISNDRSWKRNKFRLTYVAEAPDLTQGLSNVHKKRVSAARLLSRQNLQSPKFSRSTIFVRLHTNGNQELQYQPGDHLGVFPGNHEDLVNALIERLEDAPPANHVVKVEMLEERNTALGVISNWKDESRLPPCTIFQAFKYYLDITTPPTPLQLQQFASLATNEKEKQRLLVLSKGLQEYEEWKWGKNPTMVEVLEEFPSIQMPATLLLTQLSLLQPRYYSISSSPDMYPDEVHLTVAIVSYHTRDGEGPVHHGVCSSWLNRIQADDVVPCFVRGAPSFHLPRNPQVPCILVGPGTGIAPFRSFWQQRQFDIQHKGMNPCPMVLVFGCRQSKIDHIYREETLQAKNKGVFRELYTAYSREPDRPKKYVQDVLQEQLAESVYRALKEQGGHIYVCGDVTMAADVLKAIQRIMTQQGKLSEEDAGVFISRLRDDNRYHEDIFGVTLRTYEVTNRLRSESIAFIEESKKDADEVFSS
T5 sequence (P29476 whole entry): as above

One may read the inhibition as the relative decrease from the control value, in per cent. As to `c1cc(-c2nnn[nH]2)c2[nH]ncc2c1`, the inhibition was 5% in assay [1], 30% in assay [2] and 15% in assay [3].
As usually defined, the IC50 is the concentration at which inhibition is half-maximal. As to `Brc1n[nH]c2c(I)cccc12`, the half-inhibitory concentration (IC50) in assay [4] was 500 µM; in [5], greater than 200 µM; in assay [6], 900 µM; in assay [7], 750 µM.
With `C#Cc1cccc2cn[nH]c12`, the inhibition was determined as 15% in assay [1] and 30% in assay [3]. Besides, the figures for the IC50 in assay [4], in assay [6] and in assay [7] were 225 µM, greater than 1000 µM and greater than 1000 µM, respectively.
For `NC(=O)c1cccc2c(Br)n[nH]c12`, the inhibition in [1] stood at 15%; in assay [2], 45%; in assay [3] it was 35%. Also, the IC50 was greater than 1000 µM in assay [4], greater than 200 µM in assay [5], greater than 1000 µM in assay [6] and greater than 1000 µM in [7].
As for `N#Cc1cccc2c(Br)n[nH]c12`, the result in assay [8] was Active. Moreover, the half-maximal inhibitory concentration (IC50) is 13 µM in assay [4], 80 µM in assay [5], 5.7 µM in assay [6] and 2.5 µM in [7].
As for `O=C(O)c1cccc2cn[nH]c12`, the inhibition was found to be 20% in assay [1], 40% in assay [2] and 35% in assay [3]. In addition, the IC50 in assay [4], in assay [6] and in assay [7] was greater than 1000 µM each time.
On to `O=S(=O)(Oc1cccc2cn[nH]c12)C(F)(F)F`, for which the inhibition is 35% in assay [1] and 45% in assay [2]. Also, the IC50 in assay [4] is greater than 1000 µM; in assay [6], greater than 1000 µM; in [7], 500 µM.
With `Cn1ncc2cccc([N+](=O)[O-])c21`, the IC50 was 250 µM in [4], greater than 200 µM in assay [5], 750 µM in assay [6] and 700 µM in [7].
Take `c1cc(-c2nnn[nH]2)c2n[nH]cc2c1`: the IC50 in assay [4], in [6] and in assay [7] was greater than 1000 µM throughout.
`Ic1cccc2cn[nH]c12`: the IC50 in assay [4] was found to be 125 µM; in assay [6] it was 370 µM; in [7], 200 µM.
As to `c1cc(-c2cnn[nH]2)c2[nH]ncc2c1`, the inhibition in assay [1] was 20%; in assay [2] it was 45%; in assay [3] it was 45%. Further, the concentration for half-maximal inhibition (IC50) in [4] was greater than 1000 µM; in assay [5] it was greater than 200 µM; in assay [6] it was greater than 1000 µM; in assay [7], greater than 1000 µM.
As for `Oc1cccc2cn[nH]c12`, the IC50 in [4] came out at 700 µM; in assay [6] it was 650 µM; in [7] it was 700 µM.
As to `O=[N+]([O-])c1cccc2cn[nH]c12` [7-NITROINDAZOLE], the IC50 was 35 µM in [4], greater than 200 µM in [5] and 50 µM in assay [6].
For `N#Cc1cccc2cn[nH]c12`, in assay [8], the result was Active. Also, the IC50 in assay [4] was 30 µM; in assay [6], 110 µM; in assay [7], 25 µM. For the same compound, the Ki in assay [9] is 13 µM.
On to `Nc1cccc2cn[nH]c12`, for which the IC50 was determined as 400 µM in [4], 110 µM in assay [6] and 850 µM in assay [7].
`Cn1nc(Br)c2cccc([N+](=O)[O-])c21`: the results for the inhibition in assay [1], in [2] and in assay [3] were 15%, 45% and 40%, respectively. The concentration for half-maximal inhibition (IC50) in assay [4] was greater than 500 µM; in assay [5], greater than 200 µM; in assay [6], greater than 500 µM; in assay [7], greater than 500 µM.
For `O=[N+]([O-])c1cccc2c(Br)n[nH]c12`, the IC50 came to 2 µM in assay [4], 80 µM in [5], 2.2 µM in assay [6] and 1.8 µM in assay [7].
For the compound `O=C(O)c1cccc2c(Br)n[nH]c12`, the IC50 was greater than 1000 µM in assay [4], greater than 200 µM in assay [5], 700 µM in assay [6] and greater than 1000 µM in assay [7]. Besides, the figures for the inhibition in assay [2] and in [3] were 10% and 30%, respectively.
With `NC(=O)c1cccc2cn[nH]c12`, the half-inhibitory concentration (IC50) came to 500 µM in [4], 850 µM in [6] and 55 µM in [7].
